Results gathered from unrelated publications.
Lines come from different studies, so protocols differ.
Target: Serine/threonine-protein kinase PAK 4 (PAK4, Homo sapiens, UniProt O96013)

| SMILES | observed | technique | tested at | remaining binding |
| --- | --- | --- | --- | --- |
| Cc1nc(N2CC[C@@H](O)C2)ncc1-c1cc(C(F)(F)F)cc2[nH]ncc12 | cell-free assay | competition with immobilised ligand | 1 µM | 100% |
| COc1ccnn2ncc(-c3ccnc(N(C)C)n3)c12 | binding |  | 1 µM | 85% |
| O=C(NCC1CCOCC1)c1n[nH]cc1NC(=O)c1c(F)cccc1F | binding | competition with immobilised ligand | 1 µM | 99% |
| O=C(O)c1cc(-c2ccc(C3CCNCC3)cc2)c2ccc(-c3ccc(C(F)(F)F)cc3)cc2c1 | cell-free assay | competition with immobilised ligand | 1 µM | 100% |
| C[C@@H](c1ccc(-n2cnc3c(N)ncnc32)cc1)N1CCc2nn(C)c(Cc3ccccc3)c2C1=O | binding | competition with immobilised ligand | 0.1 µM | 100% |
| O=C(NCCCN1CCOCC1)c1ccc(Nc2nccc(-c3cc4ccccc4s3)n2)cc1 | binding | competition with immobilised ligand | 1 µM | 91% |
| O=C(NCc1ncc(C(F)(F)F)cc1Cl)c1ccc2c(c1)C1(CCS(=O)(=O)CC1)[C@H](C1CC1)N2S(=O)(=O)c1ccc(F)cc1 | cell-free assay | competition with immobilised ligand | 1 µM | 100% |
| C[C@@H]1CCN(c2nccc(-c3cnn4ncccc34)n2)C1 | binding |  | 1 µM | 100% |
| CNC(=O)Nc1ccc2c(c1)[C@@]1(CC2)OC(=O)N(CC(=O)N(Cc2ccc(F)cc2)[C@@H](C)C(F)(F)F)C1=O | cell-free assay | competition with immobilised ligand | 1 µM | 95% |
| c1cnn2ncc(-c3ccnc(N4CCC45COC5)n3)c2c1 | binding |  | 1 µM | 96% |
| C[C@@H]1CN(c2ccc3ncc(-c4ccc5[nH]nc(C6CC6)c5c4)n3n2)C[C@H](C)O1 | binding | competition with immobilised ligand | 0.5 µM | 83% |
| O=C(c1ccc(Nc2ncc(Cl)c(-c3ccc(Cl)s3)n2)cc1)N1CCC(N2CCCC2)CC1 | binding | competition with immobilised ligand | 1 µM | 53% |
| O=C(NC[C@@H]1[C@H]2CN(C(=O)OCc3cc(C(F)(F)F)cc(C(F)(F)F)c3)C[C@@H]12)c1ccc2[nH]nnc2c1 | cell-free assay | competition with immobilised ligand | 1 µM | 100% |
| Nc1ncc2c(n1)-c1c([nH]c3ccc(C#CC4CC4)cc13)CCCC2 | binding | competition with immobilised ligand | 1 µM | 76% |
| CS(=O)(=O)NCC[C@H](NC(=O)c1cncc2c1cnn2-c1ccc(F)cc1)c1ccnc(S(C)(=O)=O)c1 | cell-free assay | competition with immobilised ligand | 1 µM | 100% |
| Cc1cnn2ncc(-c3ccnc(N(C)C)n3)c2c1 | binding |  | 1 µM | 100% |
| O=C(c1ccc(Nc2nccc(-c3cc4ccccc4s3)n2)cc1)N1CCC(N2CCCC2)CC1 | binding | competition with immobilised ligand | 1 µM | 81% |
| N[C@@H]1CCN(c2nccc(-c3cnn4ncccc34)n2)C1 | binding |  | 1 µM | 100% |
| Cc1nc(C2CCN(C(=O)c3ccc(OC(F)(F)F)cc3N)CC2)c2ncc(N3CCN(C)CC3)cc2n1 | cell-free assay | competition with immobilised ligand | 1 µM | 100% |
| CCN1CCN(Cc2ccc(C(=O)Nc3ccc(C)c(Oc4ccc5c(c4)CC(=O)N5)c3)cc2C(F)(F)F)CC1 | binding | competition with immobilised ligand | 1 µM | 100% |
| COc1ncc2cc3ccccc3nc2c1C#N | cell-free assay | competition with immobilised ligand | 5 µM | 97% |
| CN(C)c1nccc(-c2cnn3ncccc23)n1 | binding |  | 1 µM | 100% |
| CNC(=O)[C@@H]1CC[C@@H](n2c(-c3ccc4cnccc4c3)nc3ccc(C(=O)NCc4cccc(C(N)=O)c4)cc32)C1 | binding | competition with immobilised ligand | 1 µM | 100% |
| CC1CCCN1c1nccc(-c2cnn3ncccc23)n1 (stereo not shown) | binding |  | 1 µM | 100% |
| c1cncc(-c2cccc(Nc3nccc(NC4CCCCC4)n3)c2)c1 | binding | competition with immobilised ligand | 10 µM | 83% |
